Assay [1] has as its system LNCaP. The assay is described as follows: Antioxidant activity against formation of ROS was determined in t-BuOOH treated LNCaP cells after 24 hr of incubation with compounds (1-100 uM); Not active at 100 uM. It is filed as functional, cell-based, Homo sapiens.
Assay [2] concerns LNCaP. The assay is described as follows: Antiproliferative activity was determined by colorimetric MTS assay in LNCaP cells after 72 hr of incubation with compounds (1-100 uM); Not active at 100 uM. It is filed as functional, cell-based, Homo sapiens. The method in brief: (§1)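 LNCaP cells exposed 72 h to compounds (1–100 μM). Proliferation read by colorimetric MTS assay. IC50 is the concentration giving 50% inhibition of cell proliferation. Mean ± SD of three independent experiments.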

Assay [3] has as its target T1, Alpha-1D adrenergic receptor (Rattus norvegicus, UniProt P23944).
T1 sequence (P23944 whole entry): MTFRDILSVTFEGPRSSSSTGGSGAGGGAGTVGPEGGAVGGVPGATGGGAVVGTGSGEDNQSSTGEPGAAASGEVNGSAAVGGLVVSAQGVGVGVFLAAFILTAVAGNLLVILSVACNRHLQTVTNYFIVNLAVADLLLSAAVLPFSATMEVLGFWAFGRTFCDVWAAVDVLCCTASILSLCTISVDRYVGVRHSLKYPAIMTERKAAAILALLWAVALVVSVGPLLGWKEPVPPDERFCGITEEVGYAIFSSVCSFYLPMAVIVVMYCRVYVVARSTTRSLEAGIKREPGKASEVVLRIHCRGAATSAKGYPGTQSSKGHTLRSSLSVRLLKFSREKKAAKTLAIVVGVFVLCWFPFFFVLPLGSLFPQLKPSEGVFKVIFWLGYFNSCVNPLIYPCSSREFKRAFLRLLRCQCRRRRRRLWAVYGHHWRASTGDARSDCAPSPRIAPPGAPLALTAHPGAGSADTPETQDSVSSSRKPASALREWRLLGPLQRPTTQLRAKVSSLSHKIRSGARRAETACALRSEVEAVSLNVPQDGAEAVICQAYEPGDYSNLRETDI
The assay is described as follows: Blocking activity was assessed by antagonism of (-)-noradrenaline induced contraction of rat thoracic aorta (Alpha-1D adrenoceptor). It is filed as functional, tissue-based. The settings on record: read-out: pA2 (converted).

Assay [4] addresses T2, Alpha-1B adrenergic receptor (Rattus norvegicus, UniProt P15823).
T2 sequence (P15823 whole entry): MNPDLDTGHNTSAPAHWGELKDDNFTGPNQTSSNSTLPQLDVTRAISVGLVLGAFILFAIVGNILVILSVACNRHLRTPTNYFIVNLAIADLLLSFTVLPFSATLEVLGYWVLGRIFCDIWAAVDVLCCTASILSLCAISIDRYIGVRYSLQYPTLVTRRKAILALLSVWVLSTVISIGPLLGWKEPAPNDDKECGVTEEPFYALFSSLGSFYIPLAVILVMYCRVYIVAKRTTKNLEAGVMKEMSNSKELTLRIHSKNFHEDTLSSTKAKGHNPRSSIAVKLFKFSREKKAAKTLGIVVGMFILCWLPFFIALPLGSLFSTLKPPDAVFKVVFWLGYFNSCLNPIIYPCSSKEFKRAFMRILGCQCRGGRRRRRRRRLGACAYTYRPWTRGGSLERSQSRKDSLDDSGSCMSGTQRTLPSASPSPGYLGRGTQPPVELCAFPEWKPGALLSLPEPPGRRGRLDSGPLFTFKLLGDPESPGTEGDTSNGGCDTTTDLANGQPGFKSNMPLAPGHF
Description: Blocking activity was assessed by antagonism of (-)-phenylephrine induced contraction of rat spleen (alpha1B adrenoceptor). The settings on record: read-out: pA2 (converted). Format: functional, tissue-based.

For assay [5], the target named is T3, Alpha-1A adrenergic receptor (Rattus norvegicus, UniProt P43140).
T3 sequence (P43140 whole entry): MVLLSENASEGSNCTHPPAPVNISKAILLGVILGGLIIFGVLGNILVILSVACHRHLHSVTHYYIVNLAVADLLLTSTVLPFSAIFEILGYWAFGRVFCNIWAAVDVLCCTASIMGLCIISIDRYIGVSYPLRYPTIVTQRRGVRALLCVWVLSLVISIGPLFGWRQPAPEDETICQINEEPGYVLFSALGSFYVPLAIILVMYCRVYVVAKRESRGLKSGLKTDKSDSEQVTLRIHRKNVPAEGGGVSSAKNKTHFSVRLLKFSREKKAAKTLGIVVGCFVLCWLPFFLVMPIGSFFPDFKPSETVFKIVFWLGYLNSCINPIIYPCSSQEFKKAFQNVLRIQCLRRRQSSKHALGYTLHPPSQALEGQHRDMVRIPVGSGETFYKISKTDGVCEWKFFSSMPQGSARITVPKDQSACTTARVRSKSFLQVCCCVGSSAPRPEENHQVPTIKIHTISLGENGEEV
Description: Blocking activity was assessed by antagonism of (-)-noradrenaline induced contraction of rat prostatic vas deferens (alpha1A adrenoceptor). Particulars: read-out: pA2 (converted); call rule not given here. Format: functional, tissue-based.

In assay [6] the test system is LNCaP. Description: Antioxidant activity against formation of ROS was determined in t-BuOOH treated LNCaP cells after 24 hr of incubation with compounds (1-100 uM). Format: functional, cell-based. Particulars: Homo sapiens.
Assay [7] has as its system LNCaP. The assay is described as follows: Antiproliferative activity was determined by colorimetric MTS assay in LNCaP cells after 72 hr of incubation with compounds (1-100 uM). Format: functional, cell-based. The settings on record: Homo sapiens. The method in brief:
as §1
Background: Tetrazolium dyes change colour on reduction, which living cells bring about.

Assay [8] deals with T4, Alpha-1D adrenergic receptor (Homo sapiens, UniProt P25100).
T4 sequence (P25100 whole entry): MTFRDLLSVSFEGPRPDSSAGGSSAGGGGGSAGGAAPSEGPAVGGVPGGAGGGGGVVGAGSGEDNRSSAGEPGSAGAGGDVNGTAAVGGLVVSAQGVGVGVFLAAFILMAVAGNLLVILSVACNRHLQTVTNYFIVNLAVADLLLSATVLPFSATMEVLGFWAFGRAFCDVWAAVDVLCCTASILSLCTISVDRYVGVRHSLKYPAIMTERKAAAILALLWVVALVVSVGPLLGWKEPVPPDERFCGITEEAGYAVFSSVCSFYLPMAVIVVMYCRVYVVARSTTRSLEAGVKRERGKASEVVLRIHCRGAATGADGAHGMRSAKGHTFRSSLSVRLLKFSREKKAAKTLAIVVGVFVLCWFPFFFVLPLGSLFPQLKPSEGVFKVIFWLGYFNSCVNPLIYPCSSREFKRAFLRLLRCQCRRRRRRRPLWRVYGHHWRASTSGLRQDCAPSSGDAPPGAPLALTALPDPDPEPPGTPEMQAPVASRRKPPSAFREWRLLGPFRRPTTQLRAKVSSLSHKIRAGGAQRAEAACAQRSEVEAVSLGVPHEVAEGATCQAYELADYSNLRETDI
Description: Equilibrium dissociation constant was evaluated by radio-receptor binding assays using [3H]prazosin to label cloned human alpha 1d expressed in CHO cells. It is filed as cell-based.

Assay [9] deals with T5, Alpha-1B adrenergic receptor (Homo sapiens, UniProt P35368).
T5 sequence (P35368 whole entry): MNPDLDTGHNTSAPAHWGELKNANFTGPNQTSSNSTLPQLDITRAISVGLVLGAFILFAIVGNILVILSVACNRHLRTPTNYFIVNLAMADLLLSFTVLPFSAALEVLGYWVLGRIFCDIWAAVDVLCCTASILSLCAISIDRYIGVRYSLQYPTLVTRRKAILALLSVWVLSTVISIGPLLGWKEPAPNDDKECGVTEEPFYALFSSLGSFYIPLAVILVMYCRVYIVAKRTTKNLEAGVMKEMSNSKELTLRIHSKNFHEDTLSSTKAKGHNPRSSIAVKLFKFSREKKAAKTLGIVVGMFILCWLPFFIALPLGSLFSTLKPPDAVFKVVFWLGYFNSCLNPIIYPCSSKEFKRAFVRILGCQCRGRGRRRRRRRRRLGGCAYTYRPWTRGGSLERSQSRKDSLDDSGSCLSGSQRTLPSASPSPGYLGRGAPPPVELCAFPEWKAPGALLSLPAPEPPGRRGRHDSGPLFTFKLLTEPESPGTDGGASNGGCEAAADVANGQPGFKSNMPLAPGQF
The assay is described as follows: Equilibrium dissociation constant was evaluated by radio-receptor binding assays using [3H]prazosin to label cloned human alpha 1b expressed in CHO cells. Format: cell-based.

For assay [10], the target named is T6, Alpha-1A adrenergic receptor (Homo sapiens, UniProt P35348).
T6 sequence (P35348 whole entry): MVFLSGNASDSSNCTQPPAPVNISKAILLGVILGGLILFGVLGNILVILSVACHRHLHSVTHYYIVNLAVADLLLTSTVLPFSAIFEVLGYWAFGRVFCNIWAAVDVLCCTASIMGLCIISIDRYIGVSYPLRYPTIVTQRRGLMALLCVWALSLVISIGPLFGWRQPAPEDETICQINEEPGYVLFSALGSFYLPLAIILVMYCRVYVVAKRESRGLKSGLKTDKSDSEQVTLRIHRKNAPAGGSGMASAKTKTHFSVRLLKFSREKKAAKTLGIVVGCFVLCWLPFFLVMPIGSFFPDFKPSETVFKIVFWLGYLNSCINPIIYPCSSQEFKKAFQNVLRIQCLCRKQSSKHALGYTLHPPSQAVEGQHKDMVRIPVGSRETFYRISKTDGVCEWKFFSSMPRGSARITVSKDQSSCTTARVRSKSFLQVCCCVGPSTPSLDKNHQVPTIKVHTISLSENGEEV
The assay is described as follows: Equilibrium dissociation constant was evaluated by radio-receptor binding assays using [3H]prazosin to label cloned human alpha 1a expressed in CHO cells. Format: cell-based.

Assay [11] concerns LNCaP. Description: Antioxidant activity against t-BuOOH induced ROS formation in LNCaP cells after 24 hr at 1-100 uM; Inactive at 100 uM. It is filed as functional, cell-based, Homo sapiens.
Assay [12] has as its system LNCaP. The assay is described as follows: Antiproliferative activity in MTS assay in LNCaP cells after 72 hr at 1-100 uM; Inactive at 100 uM. It is filed as functional, cell-based, Homo sapiens. The method in brief: as §1

Here are results for eight molecules from ChEMBL document CHEMBL1139490, “Design, synthesis, and biological evaluation of prazosin-related derivatives as multipotent compounds” (J Med Chem, 2005).

Bounds are passed on as bounds.

As for `COc1cc2nc(N3CCNCC3)nc(N)c2cc1OC` [AMINODIMETHOXYQUINAZOLINYLPIPERAZINE], the IC50 result with LNCaP [1] and in the assay with LNCaP [2] was “Not Active” in each case.

Take `O=C(O)CCCCC1CCSS1` (stereo not drawn) [LIPOIC ACID, ALPHA]: the Kb in assay [3], in assay [4] and in [5] was greater than 10000 nM in each case. Besides, the IC50 entry was “Not Active” with LNCaP [2] and 54900 nM with LNCaP [6].

For the molecule `COc1cc2nc(N3CCN(C(=O)CC4CCSS4)CC3)nc(N)c2cc1OC` (stereo not drawn), the IC50 in the assay with LNCaP [7] was 52600 nM; in the assay on LNCaP [1], “Not Active”. Further, the Ki in assay [8] is 0.389 nM; in assay [9] it was 0.309 nM; in assay [10], 0.288 nM. In addition, the Kb was 0.912 nM in assay [3], 1.02 nM in assay [4] and 1 nM in [5].

With `COc1cc2nc(N3CCN(C(=O)CCCCC4CCSS4)CC3)nc(N)c2cc1OC` (stereo not drawn), the inhibition constant Ki in assay [8] is 0.891 nM; in [9], 1.26 nM; in [10], 1.41 nM. Besides, the Kb is 12 nM in [3], 40.7 nM in assay [4] and 64.6 nM in [5]. Moreover, the IC50 entry in the assay on LNCaP [2] is “Not Active”; in the assay with LNCaP [6] it was 83500 nM.

In the case of `COc1cc2nc(N3CCN(C(=O)C4CCSS4)CC3)nc(N)c2cc1OC` (stereo not drawn), the half-inhibitory concentration (IC50) is 49600 nM with LNCaP [7] and “Not Active” with LNCaP [1]. For the same molecule, the figures for the Ki in assay [8], in assay [9] and in assay [10] were 0.49 nM, 0.537 nM and 0.813 nM, respectively. Also, the Kb in [3] is 0.871 nM; in [4], 1.74 nM; in assay [5], 18.6 nM.

For `COc1cc2nc(N3CCN(C4=CC(=O)c5ccccc5C4=O)CC3)nc(N)c2cc1OC`, the 50% inhibitory concentration (IC50) in the assay with LNCaP [7] amounted to 8820 nM; in the assay with LNCaP [6], 2630 nM. The Ki is 0.933 nM in assay [8], 0.676 nM in [9] and 1.26 nM in assay [10]. In addition, the results for the Kb in assay [3], in assay [4] and in assay [5] were 0.891 nM, 3.09 nM and 22.9 nM, respectively.

Consider `COc1cc2nc(N3CCN(C(=O)c4ccco4)CC3)nc(N)c2cc1OC` [PRAZOSIN], for which the values for the IC50 in the assay with LNCaP [7] and in the assay on LNCaP [1] were 67500 nM and “Not Active”, respectively.

Take `COC1=CC(=O)c2ccccc2C1=O` [2-Methoxy-1,4-naphthoquinone]: the IC50 entry with LNCaP [11] and with LNCaP [12] was “Not Active” throughout.

In general, IC50 refers to the concentration at which inhibition is half-maximal. Broadly, the Ki is the dissociation constant of the complex between target and ligand, obtained from inhibition or displacement. A high value points to weaker binding.
